Data on 42 compounds can be found in ChEMBL document CHEMBL1140408 (J Med Chem, 2005).

T1 sequence (O35433 whole entry): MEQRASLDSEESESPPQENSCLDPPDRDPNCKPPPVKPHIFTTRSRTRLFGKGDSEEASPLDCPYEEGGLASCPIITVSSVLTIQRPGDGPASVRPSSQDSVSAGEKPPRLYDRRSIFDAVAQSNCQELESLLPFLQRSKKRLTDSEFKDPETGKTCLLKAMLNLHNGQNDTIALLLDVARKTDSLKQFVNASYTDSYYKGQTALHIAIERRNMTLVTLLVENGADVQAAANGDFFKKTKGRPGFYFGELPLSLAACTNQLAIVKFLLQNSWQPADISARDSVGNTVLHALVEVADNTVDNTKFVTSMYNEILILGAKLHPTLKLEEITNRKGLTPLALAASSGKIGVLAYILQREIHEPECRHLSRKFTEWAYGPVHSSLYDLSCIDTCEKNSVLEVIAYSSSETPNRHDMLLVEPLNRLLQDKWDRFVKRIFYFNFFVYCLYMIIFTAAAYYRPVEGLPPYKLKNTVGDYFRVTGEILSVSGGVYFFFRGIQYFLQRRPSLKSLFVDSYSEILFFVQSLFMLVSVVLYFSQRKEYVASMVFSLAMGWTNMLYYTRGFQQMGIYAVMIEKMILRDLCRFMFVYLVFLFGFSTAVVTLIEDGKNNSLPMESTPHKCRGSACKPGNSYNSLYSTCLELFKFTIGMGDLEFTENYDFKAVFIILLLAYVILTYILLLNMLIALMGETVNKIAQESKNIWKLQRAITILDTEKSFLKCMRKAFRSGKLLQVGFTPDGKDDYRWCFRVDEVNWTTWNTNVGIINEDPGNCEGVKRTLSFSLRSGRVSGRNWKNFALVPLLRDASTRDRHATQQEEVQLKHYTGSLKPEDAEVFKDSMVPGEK
T2 sequence (Q8NER1 whole entry): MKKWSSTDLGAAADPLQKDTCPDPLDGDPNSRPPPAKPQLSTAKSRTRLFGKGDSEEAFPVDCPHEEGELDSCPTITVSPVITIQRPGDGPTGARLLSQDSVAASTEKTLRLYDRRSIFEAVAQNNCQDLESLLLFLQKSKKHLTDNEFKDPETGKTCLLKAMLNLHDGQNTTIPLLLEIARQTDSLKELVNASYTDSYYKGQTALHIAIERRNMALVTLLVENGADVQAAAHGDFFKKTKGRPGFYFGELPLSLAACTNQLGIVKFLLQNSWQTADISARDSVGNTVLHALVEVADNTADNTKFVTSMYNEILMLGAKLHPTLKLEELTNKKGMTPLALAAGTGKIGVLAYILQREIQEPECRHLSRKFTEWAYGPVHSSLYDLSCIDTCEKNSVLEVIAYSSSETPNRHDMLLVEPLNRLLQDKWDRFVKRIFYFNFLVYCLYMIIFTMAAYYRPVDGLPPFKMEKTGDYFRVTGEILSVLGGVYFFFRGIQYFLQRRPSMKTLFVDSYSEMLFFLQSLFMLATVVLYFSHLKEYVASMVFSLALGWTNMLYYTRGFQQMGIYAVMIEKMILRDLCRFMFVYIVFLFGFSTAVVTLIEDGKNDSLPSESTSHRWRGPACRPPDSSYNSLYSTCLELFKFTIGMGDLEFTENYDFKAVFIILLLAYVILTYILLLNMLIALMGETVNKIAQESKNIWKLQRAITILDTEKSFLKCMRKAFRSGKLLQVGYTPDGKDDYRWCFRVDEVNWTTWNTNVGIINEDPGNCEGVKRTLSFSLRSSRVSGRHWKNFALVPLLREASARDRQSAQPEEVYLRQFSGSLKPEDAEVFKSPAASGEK

One experiment addresses T1, Transient receptor potential cation channel subfamily V member 1 (Rattus norvegicus, UniProt O35433). Nature of the experiment: Inhibitory effect on capsaicin (0.5 uM)-induced calcium uptake in rat DRG neurons upon incubation at RT for 10 minutes. The method in brief: (§1)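 Neonatal Sprague–Dawley rat DRG neurons, dissociated with collagenase/trypsin and cultured 3 days with 200 ng/mL NGF (cytosine arabinoside for the first 2 days), were washed in Ca/Mg-free HBSS with 10 mM HEPES at pH 7.4. They were then given 45Ca2+ (10 µCi/mL), 0.5 µM capsaicin and compound for 10 min at room temperature, SDS-lysed and scintillation-counted.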
Usually IC50 stands for the concentration that inhibits the measured activity by half. Regarding `CC(C)(C)c1ccc(CNC(=S)NCc2ccc3nc[nH]c3c2)cc1`, the IC50 worked out at 790 nM.
On to `CC(C)(C)c1ccc(C/N=C(\S)NCc2ccc(NS(C)(=O)=O)c(C(=O)NO)c2)cc1`, for which the IC50 is above 30000 nM.
As for `CC(C)(C)c1ccc(CNC(=S)NCc2ccc3[nH]ccc3c2)cc1`, the IC50 is 1800 nM.
With `Cc1ccc(C/N=C(\S)NCc2ccc(NS(C)(=O)=O)c(F)c2)cc1`, the IC50 was found to be 1500 nM.
In the case of `COC(=O)CNc1ccc(CNC(=S)NCc2ccc(C(C)(C)C)cc2)cc1F`, the IC50 worked out at 3600 nM.
The same measure, in the same setting: the value for `CS(=O)(=O)Nc1ccc(C/N=C(\S)NCc2ccc(Br)cc2)cc1F` was 570 nM; that for `CC(C)(C)c1ccc(C/N=C(\NC#N)NCc2ccc(NS(C)(=O)=O)c(F)c2)cc1` was 730 nM; that for `CCOC(=O)Nc1ccc(C/N=C(\S)NCc2ccc(C(C)(C)C)cc2)cc1F` was above 30000 nM.
On to `CCCc1ccc(CNC(=S)NCc2ccc(NS(C)(=O)=O)c(F)c2)cc1`, for which the IC50 amounted to 460 nM.
For the compound `CS(=O)(=O)Nc1ccc(CN=C(S)NCc2cccc3ccccc23)cc1F`, the IC50 was determined as 2600 nM.
On to `COCC(=O)Nc1ccc(CNC(=S)NCc2ccc(C(C)(C)C)cc2)cc1F`, for which the IC50 came out at 10900 nM.
Same read-out and setting: the value for `CS(=O)(=O)Nc1ccc(CNC(=S)NCc2ccc(-c3ccccc3)cc2)cc1F` was above 30000 nM; that for `Cc1ccccc1C/N=C(\S)NCc1ccc(NS(C)(=O)=O)c(F)c1` was 670 nM; that for `CCOC(=O)N/C(=N\Cc1ccc(NS(C)(=O)=O)c(F)c1)NCc1ccc(C(C)(C)C)cc1` was 6200 nM.
`CC(C)(C)c1ccc(C/N=C(\S)NCc2ccc(NS(C)(=O)=O)c(Br)c2)cc1`: the IC50 amounted to 80 nM.
On to `CC(C)(C)c1ccc(N/C(S)=N/Cc2ccc(NS(C)(=O)=O)c(F)c2)cc1`, for which the IC50 was determined as 1600 nM.
As for `CC(C)(C)c1ccc(CNC(=S)NCc2ccc(NS(C)(=O)=O)c([N+](=O)[O-])c2)cc1`, the IC50 turned out to be 71 nM.
Still for that read-out and setting: in the case of `CS(=O)(=O)Nc1ccc(C/N=C(\S)NC(c2ccccc2)c2ccccc2)cc1F` it was 2500 nM.
In the case of `CCc1ccc(C/N=C(\S)NCc2ccc(NS(C)(=O)=O)c(F)c2)cc1`, the IC50 was determined as 1100 nM.
The same measure, in the same setting: in the case of `CCOC(=O)CNc1ccc(CNC(=S)NCc2ccc(C(C)(C)C)cc2)cc1F` it was above 30000 nM.
For the compound `CC(C)(C)c1ccc(CCNC(=S)NCc2ccc(NS(C)(=O)=O)c(F)c2)cc1`, the IC50 stood at 370 nM.
Still for that read-out and setting: in the case of `CC(C)(C)c1ccc(CNC(=S)NCc2ccc3nn[nH]c3c2)cc1` it was 50 nM; in that of `CONC(=O)c1cc(C/N=C(\S)NCc2ccc(C(C)(C)C)cc2)ccc1NS(C)(=O)=O`, above 30000 nM; in that of `CC(C)c1ccc(C/N=C(\S)NCc2ccc(NS(C)(=O)=O)c(F)c2)cc1`, 520 nM.
Still for that read-out and setting: the value for `CC(C)OC(=O)c1cc(C/N=C(\S)NCc2ccc(C(C)(C)C)cc2)ccc1NS(C)(=O)=O` was above 30000 nM; that for `CC(C)(C)c1ccc(CCC/N=C(\S)NCc2ccc(NS(C)(=O)=O)c(F)c2)cc1` was 2000 nM.
For `CS(=O)(=O)Nc1ccc(C/N=C(\S)NCc2ccc(I)cc2)cc1F`, the IC50 is 630 nM.
For `CC(C)(C)c1ccc(CNC(=S)NCc2ccc(NC(=O)C(F)(F)F)c(F)c2)cc1`, the IC50 is above 30000 nM.
Same read-out and setting: in the case of `CC(C)(C)c1ccc(CNC(=S)NCc2ccc(NS(C)(=O)=O)c(I)c2)cc1` it was 41 nM; in that of `CC(C)(C)c1cc(CNC(=S)NCc2ccc(NS(C)(=O)=O)c(F)c2)cc(C(C)(C)C)c1`, 200 nM; in that of `Cc1cccc(CNC(=S)NCc2ccc(NS(C)(=O)=O)c(F)c2)c1`, 1300 nM.
On the same count and under the same terms, the value for `CC(C)(C)c1ccc(C/N=C(\S)NCc2ccc(NS(C)(=O)=O)c(C#N)c2)cc1` was 5900 nM; that for `CS(=O)(=O)Nc1ccc(C/N=C(\S)Nc2c3ccccc3cc3ccccc23)cc1F` was 1100 nM; that for `CCCCc1ccc(CNC(=S)NCc2ccc(NS(C)(=O)=O)c(F)c2)cc1` was 470 nM.
On the same count and under the same terms, in the case of `CC(C)(C)c1ccc(C(C)(C)/N=C(\S)NCc2ccc(NS(C)(=O)=O)c(F)c2)cc1` it was above 30000 nM.
On to `CC(C)(C)NC(=S)NCc1ccc(NS(C)(=O)=O)c(F)c1`, for which the IC50 is above 30000 nM.

The target of the next experiment is T1, Transient receptor potential cation channel subfamily V member 1. Kind of experiment: Inhibitory effect on capsaicin (0.5 uM)-induced calcium uptake in rat DRG neurons upon incubation at RT for 10 minutes; NE=Not effective. A digest of the protocol:
as §1
For `CC(C)(C)c1ccccc1C/N=C(\S)NCc1ccc(NS(C)(=O)=O)c(F)c1`, the IC50 result is listed as “Not Active”.
For `CC(C)(C)c1ccc(C/N=C(\S)NCc2ccc(N)c(F)c2)cc1`, the IC50 result is on record as “Not Active”.
Still for that read-out and setting: the value for `COC(=O)Nc1ccc(C/N=C(\S)NCc2ccc(C(C)(C)C)cc2)cc1F` was “Not Active”.

For the next experiment the target is unchanged. Nature of the experiment: Inhibitory effect on capsaicin (0.5 uM)-induced calcium uptake in rat DRG neurons upon incubation at RT for 10 minutes; NE = Not effective. A digest of the protocol:
as §1
`CC(C)(C)c1ccc(C/N=C(\S)NCc2ccc3c(c2)OCO3)cc1`: the IC50 result is given as “Not Active”.
Take `CC(C)(C)c1ccc(C/N=C(\S)NCc2ccc(NCC(=O)O)c(F)c2)cc1`: the IC50 entry is listed as “Not Active”.

A further experiment addresses T2, Transient receptor potential cation channel subfamily V member 1 (Homo sapiens, UniProt Q8NER1). Nature of the experiment: Concentration required to inhibit [3H]RTX radioligand binding towards transient receptor potential cation channel (subfamily V, member 1) expressed in chinese hamster ovary cells. It counts as cell-based, CHO.
In turn, `CC(C)(C)c1ccc(CNC(=S)NCc2ccc(NS(C)(=O)=O)c(F)c2)cc1` yielded an IC50 of 54 nM.

The next experiment deals with T2, Transient receptor potential cation channel subfamily V member 1. Kind of experiment: Concentration required to antagonized capsaicin-induced calcium uptake at the transient receptor potential cation channel (subfamily V member 1) expressed in chinese hamster ovary cells. It counts as cell-based, CHO.
The EC50 is the midpoint of the concentration-response curve. For `CC(C)(C)c1ccc(CNC(=S)NCc2ccc(NS(C)(=O)=O)c(F)c2)cc1`, the EC50 worked out at 8 nM.
